According to the RNAGym collection of RNA variant scans (doi:10.1126/science.aae0568):
Fewer inactive variants are shown than the library holds.

B1: tRNA (parent)
chain: GUUCCGUUGGCGUAAUGGUAACGCGUCUCCCUCCUAAGGAGAAGACUGCGGGUUCGAGUCCCGUACGGAACG

Variants of: B1
Assay: yeast fitness relative to wild type (ratio to wild type); higher = fitter; tRNA-Arg(CCU), competitive growth, 37 C, YPD
In short: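 Genotype frequency changes were the basis for Darwinian fitness relative to wild type. The frequencies came from 100-nucleotide paired-end sequencing of gene amplicons from the start population and each end population of pooled yeast strains with tRNA-Arg(CCU) gene variants at the native locus. Competition ran in YPD at 37°C for 24 hours in six replicates, genotypes needed ≥ 100 starting reads, and estimates < 0.5 were set to 0.5.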

Point of comparison: U16G A20U G38A, yeast fitness 0.538. Against it:
- U16C A20U G25A U28C C30G — lower, ≤ 0.5
- U16C A21C C22U — lower, ≤ 0.5
- U16C A21G — higher, 0.91
- U16C A36C — higher, 0.675
- U16C A37G A42C A69U — lower, ≤ 0.5
- U16C A40C A57U G68A — higher, 0.641
- U16C A42G G67A — lower, ≤ 0.5
- U16C A69G A70G — higher, 0.745
- U16C A69U — higher, 0.998
- U16C C22A C30U C31G — lower, ≤ 0.5
- U16C C22A U53C — higher, 0.629
- U16C C22U A37U G67C — lower, ≤ 0.5
- U16C C24G C30G A36U C66U — lower, ≤ 0.5
- U16C C24U C30U C66U — lower, ≤ 0.5
- U16C C27G — higher, 0.727
- U16C C27G G48C A65C — lower, ≤ 0.5
- U16C C27G G52A C60G A69U A70C — lower, ≤ 0.5
- U16C C27U G63A A65G — lower, ≤ 0.5
- U16C C29U A36U A40C C46U — lower, ≤ 0.5
- U16C C29U C34U A57C U64C — lower, ≤ 0.5
- U16C C30A C31U — higher, 0.834
- U16C C30U — higher, 0.893
- U16C C31A A42U C62G A70C — lower, ≤ 0.5
- U16C C31A C34U A69C — lower, ≤ 0.5
- U16C C31A G51A — lower, ≤ 0.5
- U16C C34A A37G — lower, ≤ 0.5
- U16C C34G A65U G67U — lower, ≤ 0.5
- U16C C34G C55U — lower, ≤ 0.5
- U16C C34G G51A — lower, 0.534
- U16C C49A — higher, 0.731
- U16C C49G C62U — lower, 0.528
- U16C C62U — higher, 1
- U16C G17C C22G — lower, 0.534
- U16C G17C G38C C46U G58C — higher, 0.64
- U16C G18A C24G A45U U47C — lower, ≤ 0.5
- U16C G18A C34G G39A C62G — lower, ≤ 0.5
- U16C G18A U28A C31A U32A A57G G67A — higher, 0.962
- U16C G39C — higher, 0.696
- U16C G48A A70U — higher, 0.798
- U16C G48C C62U A65G — lower, ≤ 0.5
- U16C G50C C66U — higher, 0.584
- U16C G51A — higher, 0.633
- U16C G52A G56A — higher, 0.69
- U16C G52C A70G — lower, ≤ 0.5
- U16C G56A G67C — lower, 0.514
- U16C G58A U59C — higher, 0.555
- U16C G58C — higher, 1.06
- U16C U19G C27G C34U A40U U53A A70U — higher, 0.674
- U16C U28C — higher, 0.859
- U16C U32A — higher, 0.682
- U16C U32C — higher, 0.918
- U16C U32C C49A — higher, 0.617
- U16C U47A G68A — lower, ≤ 0.5
- U16C U47C C60U C62A — lower, ≤ 0.5
- U16C U59A — higher, 0.852
- U16G A20C G67C — lower, ≤ 0.5
- U16G A20G — higher, 1
- U16G A20G A69C — higher, 0.749
- U16G A20U C60G — lower, ≤ 0.5
- U16G A21U C34G A40U — higher, 0.624
- U16G A36C G39C G63A A65U — lower, ≤ 0.5
- U16G A36G A65G — lower, ≤ 0.5
- U16G A40U C62G — higher, 0.566
- U16G A45U G50A A69C — higher, 0.631
- U16G A57G C62G C66U — lower, 0.517
- U16G A65U A70U — higher, 0.64
- U16G C22A C61A — lower, ≤ 0.5
- U16G C22A C62A — lower, ≤ 0.5
- U16G C24U C49G C55G — lower, ≤ 0.5
- U16G C24U C49G C66U — lower, ≤ 0.5
- U16G C27U U28A G52C U54A C66U — lower, ≤ 0.5
- U16G C29G C46U G51C C55G — lower, ≤ 0.5
- U16G C29G C49G A65U — lower, ≤ 0.5
- U16G C29U C30U — lower, ≤ 0.5
- U16G C29U C31A C46U — higher, 0.716
- U16G C29U C46U G67C A69U — lower, 0.521
- U16G C30G C55G — lower, ≤ 0.5
- U16G C30U C46G — higher, 0.541
- U16G C31G C55U C61A C66U — lower, ≤ 0.5
- U16G C31U A42U — lower, 0.522
- U16G C34G A37C — higher, 0.706
- U16G C34G A42G C49G C62U A69C — lower, 0.506
- U16G C60A — higher, 0.606
